Data reported in ChEMBL document CHEMBL4020842, “Discovery of N1-(4-((7-Cyclopentyl-6-(dimethylcarbamoyl)-7 H-pyrrolo[2,3- d]pyrimidin-2-yl)amino)phenyl)- N8-hydroxyoctanediamide as a Novel Inhibitor Targeting Cyclin-dependent Kinase 4/9 (CDK4/9) and Histone Deacetlyase1 (HDAC1) against Malignant Cancer” (J Med Chem, 2018).
Active and inactive are the calls of the source. The rule behind the calls is not given here.

Legend:
Hep 3B2 [1] = test: Cytotoxicity against human Hep3B cells assessed as reduction in cell viability after 72 hrs by CCK8 assay
NCI-H460 [2] = test: Cell cycle arrest in human NCI-H460 cells assessed as accumulation at G0/G1 phase after 24 hrs by propidium iodide staining based flow cytometry; assay type: functional
In short: (§1)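 Cells were exposed for 24 h to a range of concentrations (625 nM, 2.5 and 10 µM), with DMSO vehicle as control. They were then stained with propidium iodide and analysed by flow cytometry to obtain the percentages of cells in G0/G1, S and G2 phases.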

4T1 [3] = test: Antitumor activity against mouse Fluc-labeled 4T1 cells implanted in Balb/c mouse assessed as tumor growth inhibition at 130 mg/kg, po administered daily via gavage for 18 days by bioluminescence assay relative to control; assay type: functional; conditions: 4T1, po, 432 h, read-out: TGI
NCI-H1299 = test: Cytotoxicity against human NCI-H1299 cells assessed as reduction in cell viability after 72 hrs by CCK8 assay; assay type: functional, cell-based; conditions: NCI-H1299, 72 h
T47D [4] = test: Cell cycle arrest in human T47D cells assessed as accumulation at G0/G1 phase after 24 hrs by propidium iodide staining based flow cytometry; assay type: functional; in short: as §1
HepG2 [5] = test: Cell cycle arrest in human HepG2 cells assessed as accumulation at G0/G1 phase after 24 hrs by propidium iodide staining based flow cytometry; assay type: functional; in short: as §1
4T1 [6] = test: Cytotoxicity against mouse 4T1 cells assessed as reduction in cell viability after 72 hrs by CCK8 assay; assay type: functional, cell-based; conditions: 4T1, 72 h
A549 [7] = test: Cytotoxicity against human A549 cells assessed as reduction in cell viability after 72 hrs by CCK8 assay; assay type: functional, cell-based; conditions: A549, 72 h
T47D [8] = test: Cytotoxicity against human T47D cells assessed as reduction in cell viability after 72 hrs by CCK8 assay; assay type: functional, cell-based
MDA-MB-231 [9] = test: Cytotoxicity against human MDA-MB-231 cells assessed as reduction in cell viability after 72 hrs by CCK8 assay; assay type: functional, cell-based; conditions: MDA-MB-231, 72 h
4T1 [10] = test: Antitumor activity against mouse Fluc-labeled 4T1 cells implanted in Balb/c mouse assessed as tumor growth inhibition at 130 mg/kg, ip administered daily for 18 days measured after 8 to 25 days by bioluminescence assay relative to control; assay type: functional; conditions: 4T1, ip, read-out: TGI
MDA-MB-468 = test: Cytotoxicity against human MDA-MB-468 cells assessed as reduction in cell viability after 72 hrs by CCK8 assay; assay type: functional, cell-based; conditions: MDA-MB-468, 72 h
HepG2 [11] = test: Cytotoxicity against human HepG2 cells assessed as reduction in cell viability after 72 hrs by CCK8 assay; assay type: functional, cell-based; conditions: HepG2, 72 h
A549 [12] = test: Cell cycle arrest in human A549 cells assessed as accumulation at G0/G1 phase after 24 hrs by propidium iodide staining based flow cytometry; assay type: functional; in short: as §1
4T1 [13] = test: Antitumor activity against mouse Fluc-labeled 4T1 cells implanted in Balb/c mouse assessed as reduction in tumor weight at 130 mg/kg, ip administered daily for 18 days measured after 8 to 25 days; assay type: functional, organism-based
In short: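 Luciferase (Fluc) reporter introduced into 4T1 cells by lentiviral transduction. Cells implanted orthotopically into mammary fat pads of female BALB/c mice aged 6–8 weeks. Once tumours averaged 100 mm3, dosing was daily by IP injection. Bioluminescence imaging was done at days 8 and 25 to reflect viable tumour cell number. Tumour weight was recorded at study end.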

MDA-MB-231 [14] = test: Cell cycle arrest in human MDA-MB-231 cells assessed as accumulation at G0/G1 phase after 24 hrs by propidium iodide staining based flow cytometry; assay type: functional; in short: as §1
Hep 3B2 [15] = test: Cell cycle arrest in human Hep3B cells assessed as accumulation at G0/G1 phase after 24 hrs by propidium iodide staining based flow cytometry; assay type: functional; in short: as §1
NCI-H460 [16] = test: Cytotoxicity against human NCI-H460 cells assessed as reduction in cell viability after 72 hrs by CCK8 assay; assay type: functional, cell-based; conditions: NCI-H460, 72 h
HepG2 [17] = test: Induction of apoptosis in human HepG2 cells assessed as live cells at 10 uM after 48 hrs by annexin V-FITC/propidium iodide staining based flow cytometry (reference value: 96.7%); assay type: functional
A549 [18] = test: Induction of apoptosis in human A549 cells assessed as late apoptotic cells at 10 uM after 48 hrs by annexin V-FITC/propidium iodide staining based flow cytometry (reference value: 0.88%); assay type: functional
Hep 3B2 [19] = test: Induction of apoptosis in human Hep3B cells assessed as late apoptotic cells at 10 uM after 48 hrs by annexin V-FITC/propidium iodide staining based flow cytometry (reference value: 5.25%); assay type: functional
MDA-MB-231 [20] = test: Induction of apoptosis in human MDA-MB-231 cells assessed as live cells at 10 uM after 48 hrs by annexin V-FITC/propidium iodide staining based flow cytometry (reference value: 98.1%); assay type: functional
MDA-MB-231 [21] = test: Induction of apoptosis in human MDA-MB-231 cells assessed as early apoptotic cells at 10 uM after 48 hrs by annexin V-FITC/propidium iodide staining based flow cytometry (reference value: 0.4%); assay type: functional
NCI-H460 [22] = test: Induction of apoptosis in human NCI-H460 cells assessed as late apoptotic cells at 10 uM after 48 hrs by annexin V-FITC/propidium iodide staining based flow cytometry (reference value: 1.29%); assay type: functional
HepG2 [23] = test: Induction of apoptosis in human HepG2 cells assessed as early apoptotic cells at 10 uM after 48 hrs by annexin V-FITC/propidium iodide staining based flow cytometry (reference value: 0.3%); assay type: functional
A549 [24] = test: Induction of apoptosis in human A549 cells assessed as live cells at 10 uM after 48 hrs by annexin V-FITC/propidium iodide staining based flow cytometry (reference value: 92.7%); assay type: functional
HepG2 [25] = test: Induction of apoptosis in human HepG2 cells assessed as late apoptotic cells at 10 uM after 48 hrs by annexin V-FITC/propidium iodide staining based flow cytometry (reference value: 0.64%); assay type: functional
MDA-MB-231 [26] = test: Induction of apoptosis in human MDA-MB-231 cells assessed as late apoptotic cells at 10 uM after 48 hrs by annexin V-FITC/propidium iodide staining based flow cytometry (reference value: 1.53%); assay type: functional
T47D [27] = test: Induction of apoptosis in human T47D cells assessed as necrotic cells at 10 uM after 48 hrs by annexin V-FITC/propidium iodide staining based flow cytometry (reference value: 0.8%); assay type: functional
T47D [28] = test: Induction of apoptosis in human T47D cells assessed as late apoptotic cells at 10 uM after 48 hrs by annexin V-FITC/propidium iodide staining based flow cytometry (reference value: 6.16%); assay type: functional
T47D [29] = test: Induction of apoptosis in human T47D cells assessed as early apoptotic cells at 10 uM after 48 hrs by annexin V-FITC/propidium iodide staining based flow cytometry (reference value: 7.7%); assay type: functional
A549 [30] = test: Induction of apoptosis in human A549 cells assessed as early apoptotic cells at 10 uM after 48 hrs by annexin V-FITC/propidium iodide staining based flow cytometry (reference value: 0.41%); assay type: functional
T47D [31] = test: Induction of apoptosis in human T47D cells assessed as live cells at 10 uM after 48 hrs by annexin V-FITC/propidium iodide staining based flow cytometry (reference value: 85.3%); assay type: functional
HepG2 [32] = test: Induction of apoptosis in human HepG2 cells assessed as necrotic cells at 10 uM after 48 hrs by annexin V-FITC/propidium iodide staining based flow cytometry (reference value: 2.32%); assay type: functional
NCI-H460 [33] = test: Induction of apoptosis in human NCI-H460 cells assessed as live cells at 10 uM after 48 hrs by annexin V-FITC/propidium iodide staining based flow cytometry (reference value: 97.3%); assay type: functional
Hep 3B2 [34] = test: Induction of apoptosis in human Hep3B cells assessed as necrotic cells at 10 uM after 48 hrs by annexin V-FITC/propidium iodide staining based flow cytometry (reference value: 4.97%); assay type: functional
Hep 3B2 [35] = test: Induction of apoptosis in human Hep3B cells assessed as live cells at 10 uM after 48 hrs by annexin V-FITC/propidium iodide staining based flow cytometry (reference value: 97.9%); assay type: functional
NCI-H460 [36] = test: Induction of apoptosis in human NCI-H460 cells assessed as necrotic cells at 10 uM after 48 hrs by annexin V-FITC/propidium iodide staining based flow cytometry (reference value: 1.34%); assay type: functional
A549 [37] = test: Induction of apoptosis in human A549 cells assessed as necrotic cells at 10 uM after 48 hrs by annexin V-FITC/propidium iodide staining based flow cytometry (reference value: […]%); assay type: functional
MDA-MB-231 [38] = test: Induction of apoptosis in human MDA-MB-231 cells assessed as necrotic cells at 10 uM after 48 hrs by annexin V-FITC/propidium iodide staining based flow cytometry (reference value: […]); assay type: functional
NCI-H460 [39] = test: Induction of apoptosis in human NCI-H460 cells assessed as early apoptotic cells at 10 uM after 48 hrs by annexin V-FITC/propidium iodide staining based flow cytometry (reference value: 0.11%); assay type: functional

SMILES: CN(C)C(=O)c1cc2cnc(Nc3ccc(N4CCNCC4)cn3)nc2n1C1CCCC1 [RIBOCICLIB]
- IC50 (Hep 3B2 [1]): > 10 µM
- Activity (NCI-H460 [2]): Active
- inhibition in vivo at 130 mg/kg (4T1 [3]): 38.9%
- IC50 (NCI-H1299): 5.46 µM
- Activity (T47D [4]): Active
- Activity (HepG2 [5]): Active
- IC50 (4T1 [6]): > 10 µM
- IC50 (A549 [7]): > 10 µM
- IC50 (T47D [8]): 6.23 µM
- IC50 (MDA-MB-231 [9]): > 10 µM
- inhibition in vivo at 130 mg/kg (4T1 [10]): 68.5%
- IC50 (MDA-MB-468): > 10 µM
- IC50 (HepG2 [11]): > 10 µM
- Activity (A549 [12]): Active
- Activity (4T1 [13]): Active
- Activity (MDA-MB-231 [14]): Active
- Activity (Hep 3B2 [15]): Active
- IC50 (NCI-H460 [16]): > 10 µM

SMILES: O=C(CCCCCCC(=O)Nc1ccccc1)NO [VORINOSTAT]
- Activity (HepG2 [17]): 74.9%
- Activity (A549 [18]): 33.4%
- Activity (Hep 3B2 [19]): 32.8%
- Activity (MDA-MB-231 [20]): 74.8%
- IC50 (Hep 3B2 [1]): 2.3 µM
- Activity (MDA-MB-231 [21]): 3.74%
- Activity (NCI-H460 [22]): 6.4%
- Activity (HepG2 [23]): 5.43%
- Activity (A549 [24]): 42.1%
- Activity (HepG2 [25]): 14%
- Activity (MDA-MB-231 [26]): 18.7%
- Activity (T47D [27]): 4.48%
- Activity (T47D [28]): 26.4%
- Activity (T47D [29]): 48.6%
- Activity (A549 [30]): 6.41%
- Activity (T47D [31]): 20.4%
- Activity (HepG2 [32]): 5.69%
- Activity (NCI-H460 [33]): 86.6%
- Activity (Hep 3B2 [34]): 3.43%
- Activity (Hep 3B2 [35]): 53.2%
- Activity (NCI-H460 [36]): 4.81%
- Activity (A549 [37]): 18.1%
- Activity (4T1 [13]): Active
- Activity (MDA-MB-231 [38]): 2.72%
- Activity (NCI-H460 [39]): 2.2%
